Series [1] concerns Trypanosoma brucei rhodesiense. Briefly: Antitrypanosomal activity against bloodstream trypomastigote forms of Trypanosoma brucei rhodesiense STIB 900 assessed as inhibition of growth. The format is functional, organism-based. An outline of the steps: (§1)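 Parasite growth assay run in 96-well format per an earlier protocol. Dose–response curves were constructed, and the 50% growth-inhibitory concentration was calculated by linear regression from the sigmoidal dose–inhibition curves.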

Series [2] concerns Trypanosoma brucei brucei. The experiment in a line: Activity of histidine tagged recombinant Trypanosoma brucei brucei type 1 nitroreductase assessed as NADH oxidation at 100 uM by spectrophotometry method. In short, it runs like this:
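Purified recombinant his-tagged T. b. brucei type I nitroreductase. Each nitrotriazole substrate at 100 µM with NADH at 100 µM. NADH oxidation followed spectrophotometrically at 340 nm. Specific activity expressed as nmol NADH oxidized per min per mg enzyme.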

A further series concerns Leishmania donovani. Briefly: Antileishmanial activity against axenic amastigote forms of Leishmania donovani MHOM/ET/67/L82 assessed as inhibition of growth. The format is functional, organism-based. An outline of the steps: as §1
The next series has as its system L6. The experiment in a line: Cytotoxicity against rat L6 cells assessed as cell viability. The format is cell-based.
Series [3] is described as follows: Selectivity index, ratio of IC50 for rat L6 cells to IC50 for bloodstream trypomastigote forms of Trypanosoma brucei rhodesiense STIB 900. As to conditions: L6 cells.
For series [4], the system named is Trypanosoma cruzi. Briefly: Antichagasic activity against amastigote forms of Trypanosoma cruzi Tulahuen C4 assessed as inhibition of growth. Type of series: functional, organism-based. An outline of the steps:
as §1

Series [5] in a line: Selectivity index, ratio of IC50 for rat L6 cells to IC50 for amastigote forms of Trypanosoma cruzi Tulahuen C4. As to conditions: L6 cells.
In series [6] the test system is Trypanosoma cruzi. The experiment in a line: Activity of histidine tagged recombinant Trypanosoma cruzi type 1 nitroreductase assessed as NADH oxidation at 100 uM by spectrophotometry method. In short, it runs like this: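 Purified recombinant T. cruzi type I nitroreductase, prepared and assayed per earlier work. Specific activity expressed as NADH oxidized per min per mg protein.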

Series [7] can be described thus: Selectivity index, ratio of IC50 for rat L6 cells to IC50 for amastigote forms of Leishmania donovani MHOM/ET/67/L82. As to conditions: L6 cells.
Series [8] relates to Trypanosoma brucei brucei. Briefly: Antimicrobial activity against bloodstream forms of Trypanosoma brucei brucei assessed as reduction in cell viability after 3 days by alamar blue assay. The following applies: 72 h. Type of series: functional, organism-based.
The test system of series [9] is Trypanosoma brucei brucei. The experiment in a line: Antimicrobial activity against bloodstream forms of Trypanosoma brucei brucei overexpressing type I nitroreductase assessed as reduction in cell viability after 3 days by alamar blue assay in absence of tetracycline. The format is functional, organism-based. The following applies: 72 h. In general terms: The colour change of resazurin is a common sign of viable cells or microbes.

Series [10] relates to Trypanosoma brucei brucei. Briefly: Ratio of IC50 for bloodstream forms of Trypanosoma brucei brucei overexpressing type I nitroreductase in absence of tetracycline to IC50 for bloodstream forms of Trypanosoma brucei brucei overexpressing type I nitroreductase in presence of tetracycline. The format is functional.
The subject of series [11] is Trypanosoma brucei brucei. The experiment in a line: Antimicrobial activity against bloodstream forms of Trypanosoma brucei brucei overexpressing type I nitroreductase assessed as reduction in cell viability after 3 days by alamar blue assay in presence of tetracycline. Type of series: functional, organism-based. As to conditions: 72 h.
Series [12] can be described thus: Half life in human liver S9 microsomes in absence of NADPH by LC-MS/MS method.
Series [13] can be described thus: Half life in human liver S9 microsomes in presence of NADPH by LC-MS/MS method.
In series [14] the test system is Trypanosoma cruzi. Briefly: Antichagasic activity against firefly luciferase expressing trypamastigote forms of transgenic Trypanosoma cruzi Y infected in Balb/c mouse assessed as reduction in parasite level at 15 mg/kg/day, ip dosed for 10 days by luciferase reporter gene assay. The following applies: 240 h. The format is functional. In short, it runs like this: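 Balb/c mice were infected with luciferase-expressing T. cruzi Y trypomastigotes and imaged at baseline after i.p. D-luciferin 150 mg/kg in PBS. Ratio = post-treatment / pre-treatment luciferase signal per animal; group mean ± SD.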
In general terms: Reporter assays use an easily measured gene product as a stand-in for the process of interest.

In general, IC50 refers to the point on the concentration scale where inhibition reaches its midpoint. The term half-life denotes the time in which the quantity being followed falls by half. Usually inhibition in vivo stands for the change of the read-out against control, counted positive when it falls.

For the compound `Cc1ccc(N2CCN(C(=O)Cn3cnc([N+](=O)[O-])n3)CC2)cc1`, the IC50 in series [1] was 9.91 µM; with Leishmania donovani, 10.8 µM; in the series with L6 it was 148 µM; in the series with Trypanosoma cruzi [4], 1.33 µM; in series [8], more than 30 µM. Also, the values for the Activity (in [2]; with Trypanosoma cruzi [6]) were 2190 nmol/min/mg and 787 nmol/min/mg, respectively. Further, the values for the selectivity ratio in series [3], in series [5] and in [7] were 15, 112 and 14, respectively.
As for `O=C(Cn1cnc([N+](=O)[O-])n1)N1CCN(C(=O)C2CC2)CC1`, the IC50 came out at 85.2 µM in [1], 30.6 µM in the series on Leishmania donovani, 156 µM in the series with L6 and 148 µM with Trypanosoma cruzi [4]. Further, the selectivity ratio in [3] is 1.83; in series [5], 1.05; in series [7], 5.12.
For the compound `O=C(CN1CCN(c2ccc(Cl)c(Cl)c2)CC1)N1CCN(c2ccc(Cl)c(Cl)c2)CC1`, the IC50 is 26 µM in series [1], 6.27 µM in the series on Leishmania donovani, 20.2 µM in the series with L6 and 1.81 µM with Trypanosoma cruzi [4]. For the same compound, the selectivity ratio was less than 1 in series [3], 11 in [5] and 3 in series [7].
Consider `N#Cc1ccccc1N1CCN(C(=O)Cn2cnc([N+](=O)[O-])n2)CC1`, for which the IC50 in series [1] was determined as 11.3 µM; with Leishmania donovani, 14.6 µM; in the series with L6, 213 µM; in the series on Trypanosoma cruzi [4], 2.85 µM. The selectivity ratio in [3] is 19; in series [5] it was 75; in [7], 15.
On to `O=C(Cn1cnc([N+](=O)[O-])n1)N1CCN(c2ccccn2)CC1`, for which the IC50 in series [1] worked out at 19.3 µM; in the series on Leishmania donovani, 18.5 µM; with L6 it was 173 µM; with Trypanosoma cruzi [4] it was 4.64 µM. Also, the selectivity ratio in series [3] was determined as 8.98; in series [5], 37.3; in series [7], 9.35.
For `O=C(Cn1ccnc1[N+](=O)[O-])N1CCN(c2ncccn2)CC1`, the IC50 in [1] is 157 µM; in the series on Leishmania donovani, 133 µM; in the series on L6, 280 µM; in the series with Trypanosoma cruzi [4] it was 142 µM. Also, the selectivity ratio came to 1.79 in [3], 1.97 in series [5] and 2.11 in [7].
As for `O=C(Cn1cnc([N+](=O)[O-])n1)N1CCN(C(c2ccccc2)c2ccc(Cl)cc2)CC1` (stereo not given), the IC50 in series [1] is 3.41 µM; in the series on Leishmania donovani, 1.45 µM; in the series on L6, 21.9 µM; in the series on Trypanosoma cruzi [4], 0.073 µM; in series [9], 3.86 µM; in series [11] it was 1.04 µM. Also, the IC50 in series [8] was 2.75 µM. Besides, the figures for the Activity (in series [2]; in the series with Trypanosoma cruzi [6]) were 3910 nmol/min/mg and 672 nmol/min/mg, respectively. Moreover, the selectivity ratio in [3] is 6.43; in [5] it was 302; in [7], 14.6. Also, in series [10], the “Ratio IC50” value was 3.7.
For `N#Cc1ccccc1N1CCN(CC(=O)N2CCN(c3ccccc3C#N)CC2)CC1`, the IC50 in series [1] worked out at 12.8 µM; in the series with Leishmania donovani, 24.3 µM; in the series on L6, 127 µM; in the series with Trypanosoma cruzi [4], 25.7 µM. The selectivity ratio in series [3] was 9.9; in series [5], 5; in series [7], 4.
For the compound `COc1ccc(N2CCN(C(=O)Cn3cnc([N+](=O)[O-])n3)CC2)cc1`, the IC50 worked out at 16.4 µM in series [1], 18.5 µM in the series with Leishmania donovani, 133 µM with L6 and 2.42 µM with Trypanosoma cruzi [4]. Further, the values for the selectivity ratio in series [3], in series [5] and in [7] were 8.1, 54.7 and 7.18, respectively.
For `O=C(CN1CCN(c2ccc(C(F)(F)F)cc2)CC1)N1CCN(c2ccc(C(F)(F)F)cc2)CC1`, the IC50 in series [1] is 24.6 µM; with Leishmania donovani it was 5.03 µM; with L6, 31.7 µM; in the series with Trypanosoma cruzi [4], 2.71 µM. The selectivity ratio in series [3] was determined as 1.2; in [5], 12; in series [7], 6.
With `Cc1ccc(N2CCN(CC(=O)N3CCN(c4ccc(C)cc4)CC3)CC2)cc1`, the IC50 in series [1] amounted to 26.3 µM; with Leishmania donovani, 24.2 µM; in the series on L6, 213 µM; in the series on Trypanosoma cruzi [4], 29.8 µM. The values for the selectivity ratio in [3], in series [5] and in series [7] were 8.1, 7 and 9, respectively.
With `O=C(Cn1cnc([N+](=O)[O-])n1)N1CCN(Cc2ccc(C(F)(F)F)cc2)CC1`, the IC50 in series [1] is 1.39 µM; in the series with Leishmania donovani, 9.7 µM; in the series with L6, 111 µM; with Trypanosoma cruzi [4] it was 0.862 µM; in series [9] it was more than 30 µM; in series [11] it was 1.78 µM. Moreover, the IC50 in series [8] was determined as 26 µM. Further, the Activity came out at 3800 nmol/min/mg in [2] and 701 nmol/min/mg in the series on Trypanosoma cruzi [6]. Moreover, the half-life in series [12] and in series [13] was more than 3 h throughout.
For the compound `O=C(CN1CCN(c2ccc(Cl)cc2)CC1)N1CCN(c2ccc(Cl)cc2)CC1`, the IC50 in series [1] is 12.6 µM; in the series with Leishmania donovani it was 18 µM; in the series with L6 it was 116 µM; in the series with Trypanosoma cruzi [4], 6.06 µM. For the same compound, the values for the selectivity ratio in [3], in series [5] and in series [7] were 9, 19 and 6, respectively.
In the case of `O=C(Cn1ccnc1[N+](=O)[O-])NCc1ccccc1` [BENZNIDAZOLE], the Activity in [2] was 1540 nmol/min/mg; in the series with Trypanosoma cruzi [6], 680 nmol/min/mg. Besides, the inhibition in vivo at 15 mg/kg/day with Trypanosoma cruzi [14] turned out to be 99%.
With `O=C(Cn1cnc([N+](=O)[O-])n1)N1CCN(c2ncccn2)CC1`, the IC50 was 33.4 µM in [1]; 22.9 µM in the series with Leishmania donovani; 150 µM in the series on L6; 10 µM with Trypanosoma cruzi [4]; more than 30 µM in series [8]. Also, the Activity was determined as 2060 nmol/min/mg in [2] and 743 nmol/min/mg with Trypanosoma cruzi [6]. Moreover, the selectivity ratio stood at 4.5 in series [3], 15 in [5] and 6.52 in [7].
With `O=C(Cn1cnc([N+](=O)[O-])n1)N1CCN(c2ccc(Cl)cc2)CC1`, the IC50 was 74.3 µM in [1]; 9.39 µM in the series on Leishmania donovani; more than 285 µM with L6; 1.12 µM with Trypanosoma cruzi [4]; more than 30 µM in series [8]. For the same compound, the results for the Activity (in series [2]; in the series with Trypanosoma cruzi [6]) were 2180 nmol/min/mg and 761 nmol/min/mg, respectively. Further, the selectivity ratio in series [3] is more than 4; in series [5], more than 254; in series [7], more than 30.
For `O=C(Cn1cnc([N+](=O)[O-])n1)N1CCN(c2ccc(C(F)(F)F)cc2)CC1`, the IC50 in series [1] came to 4.22 µM; in the series on Leishmania donovani it was 1.88 µM; with L6 it was 202 µM; in the series on Trypanosoma cruzi [4], 0.596 µM; in [9], 13.6 µM; in [11] it was 0.85 µM. Moreover, the IC50 in series [8] was determined as 17.5 µM. Also, the Activity in [2] came out at 2190 nmol/min/mg; with Trypanosoma cruzi [6] it was 707 nmol/min/mg. Further, the selectivity ratio in [3] was 48; in series [5], 340; in [7] it was 108. In addition, the “Ratio IC50” value in [10] worked out at 16.

These data come from ChEMBL document CHEMBL3632593, “3-Nitrotriazole-based piperazides as potent antitrypanosomal agents” (Eur J Med Chem, 2015).
